The values below come from ChEMBL document CHEMBL2440084, “Design and bio-evaluation of indole derivatives as potent Kv1.5 inhibitors” (Bioorg Med Chem, 2013).

The species entered for one data set is Homo sapiens. As to the kind of experiment: Selectivity ratio of IC50 for human ERG channel to IC50 for human Kv1.5 channel.
The target of data set [1] is Voltage-gated inwardly rectifying potassium channel KCNH2 (Homo sapiens, UniProt Q12809). Description: Inhibition of human ERG channel expressed in CHO cells by whole cell patch clamp technique. The data set is classed as cell-based. (Patch clamp records ionic current or voltage across a cell membrane.)
Sequence of Voltage-gated inwardly rectifying potassium channel KCNH2 (Q12809 whole entry): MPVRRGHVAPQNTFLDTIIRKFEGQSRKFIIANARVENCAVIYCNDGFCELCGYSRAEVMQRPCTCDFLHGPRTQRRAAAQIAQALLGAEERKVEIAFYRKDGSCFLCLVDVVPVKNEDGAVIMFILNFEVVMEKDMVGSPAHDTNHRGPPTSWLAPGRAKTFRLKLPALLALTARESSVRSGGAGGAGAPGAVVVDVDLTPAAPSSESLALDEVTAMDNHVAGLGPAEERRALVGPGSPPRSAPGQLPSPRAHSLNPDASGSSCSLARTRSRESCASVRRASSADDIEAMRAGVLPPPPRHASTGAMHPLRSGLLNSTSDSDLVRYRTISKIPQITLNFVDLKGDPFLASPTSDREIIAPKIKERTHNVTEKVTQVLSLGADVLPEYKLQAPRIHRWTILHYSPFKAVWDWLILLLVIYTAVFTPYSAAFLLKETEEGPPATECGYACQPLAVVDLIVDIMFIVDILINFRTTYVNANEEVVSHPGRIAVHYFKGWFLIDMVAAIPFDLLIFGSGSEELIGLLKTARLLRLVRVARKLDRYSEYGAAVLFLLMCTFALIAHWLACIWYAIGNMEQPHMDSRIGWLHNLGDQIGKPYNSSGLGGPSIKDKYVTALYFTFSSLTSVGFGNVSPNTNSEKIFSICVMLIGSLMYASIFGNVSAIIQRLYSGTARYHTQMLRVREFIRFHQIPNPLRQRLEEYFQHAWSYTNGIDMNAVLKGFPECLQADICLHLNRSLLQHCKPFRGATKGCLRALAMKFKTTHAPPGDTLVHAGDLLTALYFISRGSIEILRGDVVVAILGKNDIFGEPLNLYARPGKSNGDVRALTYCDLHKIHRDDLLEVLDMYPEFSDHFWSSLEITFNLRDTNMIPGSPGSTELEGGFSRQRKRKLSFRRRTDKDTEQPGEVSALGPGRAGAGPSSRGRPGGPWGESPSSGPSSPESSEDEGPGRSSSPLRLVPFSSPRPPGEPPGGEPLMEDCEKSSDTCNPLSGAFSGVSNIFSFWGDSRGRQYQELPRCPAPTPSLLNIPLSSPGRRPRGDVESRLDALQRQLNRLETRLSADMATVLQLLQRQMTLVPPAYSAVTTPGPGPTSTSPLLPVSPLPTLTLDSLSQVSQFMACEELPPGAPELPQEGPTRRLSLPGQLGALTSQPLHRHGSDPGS
The target in data set [2] is T1, Potassium voltage-gated channel subfamily A member 5 (Homo sapiens, UniProt P22460). Description: Inhibition of human Kv1.5 channel expressed in HEK293 cells by whole cell patch clamp technique. The data set is classed as cell-based. In short, it runs like this:
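HEK 293 cells stably expressing hKv1.5 were grown at 37 °C with 10% FBS and 0.2 mg/mL geneticin, trypsinized and used the same day. Whole-cell I_Kur was evoked by 500-ms steps to +60 mV from -80 mV at 0.1 Hz, at 25 °C. Compound was applied ≥5 min after current stabilized. IC50 came from cell-by-cell Hill fits, ≥3 cells per concentration, mean ± SD, n = 3.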

The species named for the next data set is Rattus norvegicus. As to the kind of experiment: Prolongation of atrial effective refractory period in left atrium of Sprague-Dawley rat heart after 10 mins. The data set is classed as functional, tissue-based. The note with it: Cardiac atrium. Summed up: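 Male SD rats (230 ± 30 g) were anesthetized with i.p. chloral hydrate. Left atrium and right ventricle were isolated into Krebs-Henseleit solution at pH 7.4, gassed with 95% O2/5% CO2. Compound was added cumulatively at 0.1, 1.0, 10 and 50 μmol/L, with 10 min equilibration each. ERP was recorded before and after compound. Values are mean ± SEM, n = 3, compared by Student's t test.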

The subject of the next data set is HEK293. Description: Selectivity ratio of IC50 for sodium channel in guinea pig ventricular myocytes to IC50 for human Kv1.5 channel expressed in HEK293 cells. The class given is cell-based.
Data set [3] is described as follows: Inhibition of sodium channel in guinea pig ventricular myocytes by whole cell patch clamp technique. The data set is classed as cell-based. The note with it: Cavia porcellus, Ventricular myocyte. Summed up:
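Whole-cell I_Na was recorded in enzymatically isolated ventricular myocytes, using only quiescent, rod-shaped, striated cells, at 25 °C. Holding potential was -90 mV, with 30-ms pulses from -80 to +40 mV in 10-mV increments at 0.5 Hz. Compound was applied ≥5 min after current stabilized. IC50 came from cell-by-cell Hill fits, ≥3 cells per concentration, mean ± SD.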

Data set [4] in a line: Effect on ventricular effective refractory period in right ventricle of Sprague-Dawley rat heart at 0.1 to 50 umol/L after 10 mins.
The target in data set [5] is T1, Potassium voltage-gated channel subfamily A member 5. Description: Inhibition of human Kv1.5 channel expressed in HEK293 cells at 10 uM by whole cell patch clamp technique. The data set is classed as cell-based.

Structures are written as SMILES.

T1 sequence (P22460 whole entry): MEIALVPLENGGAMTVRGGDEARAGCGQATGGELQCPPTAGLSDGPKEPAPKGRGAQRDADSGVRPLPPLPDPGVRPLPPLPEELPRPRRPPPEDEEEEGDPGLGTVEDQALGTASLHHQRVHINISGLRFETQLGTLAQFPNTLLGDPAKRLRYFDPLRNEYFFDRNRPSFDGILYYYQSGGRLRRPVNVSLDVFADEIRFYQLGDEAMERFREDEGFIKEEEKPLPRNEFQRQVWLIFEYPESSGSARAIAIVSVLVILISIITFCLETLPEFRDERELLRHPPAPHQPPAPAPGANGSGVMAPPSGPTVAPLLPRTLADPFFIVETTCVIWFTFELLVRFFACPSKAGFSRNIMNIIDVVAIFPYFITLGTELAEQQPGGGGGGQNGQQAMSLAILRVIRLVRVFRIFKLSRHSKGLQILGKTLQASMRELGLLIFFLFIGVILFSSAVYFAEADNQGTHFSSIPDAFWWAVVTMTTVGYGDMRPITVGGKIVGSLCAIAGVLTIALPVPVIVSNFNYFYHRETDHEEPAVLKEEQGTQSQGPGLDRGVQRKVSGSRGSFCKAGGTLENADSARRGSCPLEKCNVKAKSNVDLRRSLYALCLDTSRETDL

As usually defined, the IC50 is the point on the concentration scale where inhibition reaches its midpoint. The term inhibition denotes the change of the read-out against control, counted positive when it falls. For `CCCCOc1ccc(S(=O)(=O)NCCc2c[nH]c3ccccc23)cc1`, in the data set filed under Homo sapiens, the Ratio IC50 stood at 0.32. Further, the midpoint of inhibition in data set [1], the IC50, lay at 3.18 µM. In data set [2], 9.95 µM corresponded to half-maximal inhibition (IC50) and the inhibition entry is “Dose-dependent effect”.
As to `COc1ccc2c(c1)c(/C=N/NS(=O)(=O)c1ccc(C)cc1)cn2CC(=O)Nc1ccc(Cl)cc1`, the Activity entry is “Dose-dependent effect” in the data set filed under Rattus norvegicus and “Non-toxic” in data set [4]. Besides, the Ratio IC50 was 103 with HEK293 and 820 in the data set listed under Homo sapiens. Besides, the IC50 in data set [3] was 52.6 µM; in data set [1], 418 µM; in data set [2], 0.51 µM. The inhibition result in data set [2] is “Dose-dependent effect”.
In the case of `Cc1ccc(S(=O)(=O)N/N=C/c2cn(CC(=O)Nc3cc(C)ccc3C)c3ccccc23)cc1`, in data set [2], 1.77 µM corresponded to half-maximal inhibition (IC50) and the inhibition result is “Dose-dependent effect”.
Take `COc1ccc2c(c1)c(/C=N/NS(=O)(=O)c1ccc(C)cc1)cn2CC(=O)Nc1ccc(F)cc1F`: in data set [2], inhibition was half-maximal at 2.18 µM (IC50) and the inhibition result is “Dose-dependent effect”.
`COc1ccc(NC(=O)Cn2cc(CCNS(=O)(=O)c3ccc(C)cc3)c3ccccc32)cc1`: in data set [2], the IC50 stood at 38.7 µM and the inhibition entry is “Dose-dependent effect”.
As to `Cc1ccc(S(=O)(=O)N/N=C/c2cn(CC(=O)Nc3ccccc3Cl)c3ccccc23)cc1`, the Ratio IC50 in the data set listed under Homo sapiens came out at 25.2. The compound further had an IC50 in data set [1] of 18.7 µM. Besides, in data set [2], 0.74 µM corresponded to half-maximal inhibition (IC50) and the inhibition result is “Dose-dependent effect”.
`CCCCOc1ccc(S(=O)(=O)NCCc2cn(CC(=O)Nc3ccc(Cl)cc3)c3ccccc23)cc1`: in data set [2], 185 µM corresponded to half-maximal inhibition (IC50) and the inhibition entry was “Dose-dependent effect”.
Regarding `CCCCOc1ccc(S(=O)(=O)NC(Cc2c[nH]c3ccccc23)C(=O)O)cc1` (stereo not drawn), in data set [2], the IC50 came to 65.4 µM and the inhibition result was “Dose-dependent effect”.
The like results for `COc1ccc2c(c1)c(/C=N/NS(=O)(=O)c1ccc(C)cc1)cn2CC(=O)Nc1ccccc1` were, in that order, 3.73 µM and “Dose-dependent effect”.
Regarding `COc1ccc(NC(=O)Cn2cc(/C=N/NS(=O)(=O)c3ccc(C)cc3)c3ccccc32)cc1`, in data set [2], inhibition was half-maximal at 16.9 µM (IC50) and the inhibition entry was “Dose-dependent effect”.
As for `COC(=O)C(Cc1c[nH]c2ccccc12)NS(=O)(=O)c1ccc(OC)cc1` (stereo not drawn), in data set [2], the IC50 was 5.45 µM and the inhibition result is “Dose-dependent effect”.
As to `COC(=O)C(Cc1c[nH]c2ccccc12)NS(=O)(=O)c1ccc(OC2CCCC2)cc1` (stereo not drawn), in data set [2], the midpoint of inhibition, the IC50, lay at 2.38 µM and the inhibition entry was “Dose-dependent effect”.
As to `Cc1ccc(S(=O)(=O)N/N=C/c2cn(CC(=O)Nc3ccc(OC(F)(F)F)cc3)c3ccccc23)cc1`, in data set [2], the IC50 is 1.52 µM and the inhibition result is “Dose-dependent effect”.
For `CCCCOc1ccc(S(=O)(=O)NC(Cc2ccccc2)C(=O)OC)cc1` (stereo not drawn), in data set [2], inhibition was half-maximal at 110 µM (IC50) and the inhibition entry was “Dose-dependent effect”.
Consider `COC(=O)C(Cc1c[nH]c2ccccc12)NS(=O)(=O)c1ccc(Br)cc1` (stereo not drawn), for which, in data set [2], the IC50 worked out at 2.25 µM and the inhibition result is “Dose-dependent effect”.
The like results for `COc1ccc(S(=O)(=O)NCCc2cn(CC(=O)Nc3ccc(Cl)cc3)c3ccccc23)cc1` were, in that order, 3.14 µM and “Dose-dependent effect”.
Regarding `COC(=O)C(Cc1c[nH]c2ccccc12)NS(=O)(=O)c1ccc(OC(C)C)cc1` (stereo not drawn), in data set [2], half-maximal inhibition (IC50) was put at 3.93 µM and the inhibition entry is “Dose-dependent effect”.
On to `Cc1ccc(S(=O)(=O)N/N=C/c2cn(CC(=O)Nc3ccc(Cl)cc3)c3ccccc23)cc1`, for which, in data set [2], the IC50 stood at 1.9 µM and the inhibition entry is “Dose-dependent effect”.
Take `COc1ccc(NC(=O)Cn2cc(CCNS(=O)(=O)c3ccc(OC)cc3)c3ccccc32)cc1`: in the data set listed under Homo sapiens, the Ratio IC50 is 5.95. Besides, the IC50 was determined as 10.2 µM in data set [1] and 1.72 µM in data set [2]. Besides, in data set [2], the inhibition result was “Dose-dependent effect”.
Regarding `Cc1ccc(S(=O)(=O)N/N=C/c2cn(CC(=O)Nc3ccc(C)cc3C)c3ccccc23)cc1`, in data set [2], half-maximal inhibition (IC50) was put at 24 µM and the inhibition result is “Dose-dependent effect”.
Compound `CCCCOc1ccc(S(=O)(=O)NC(Cc2c[nH]c3ccccc23)C(=O)OC)cc1` (stereo not drawn) showed an inhibition in data set [5] of 52%. In data set [2], the IC50 was 8.37 µM and the inhibition result is “Dose-dependent effect”.
On to `CCC(=O)Oc1ccc(NC(=O)Cn2cc(/C=N/NS(=O)(=O)c3ccc(C)cc3)c3ccccc32)cc1`, for which, in data set [2], it took 2.14 µM to reach half-maximal inhibition (IC50) and the inhibition entry was “Dose-dependent effect”.
For the compound `Cc1ccc(S(=O)(=O)N/N=C/c2cn(CC(=O)Nc3ccc(F)cc3F)c3ccccc23)cc1`, the results for the Activity result (in the data set listed under Rattus norvegicus; in data set [4]) were “Dose-dependent effect” and “Non-toxic”, respectively. Besides, the Ratio IC50 in the data set with HEK293 is 459; in the data set listed under Homo sapiens, 172. Further, the figures for the IC50 in data set [3], in data set [1] and in data set [2] were 115 µM, 43 µM and 0.25 µM, respectively. In data set [2], the inhibition result is “Dose-dependent effect”.
Consider `Cc1ccc(S(=O)(=O)NCCc2cn(CC(=O)Nc3ccc(Cl)cc3)c3ccccc23)cc1`, for which, in data set [2], the IC50 worked out at 12.9 µM and the inhibition entry is “Dose-dependent effect”.
Regarding `COC(=O)C(Cc1c[nH]c2ccccc12)NS(=O)(=O)c1ccc(F)cc1` (stereo not drawn), in data set [2], the midpoint of inhibition, the IC50, lay at 6.45 µM and the inhibition result is “Dose-dependent effect”.
Take `COC(=O)C(Cc1c[nH]c2ccccc12)NS(=O)(=O)c1ccc(OCC(C)C)cc1` (stereo not drawn): in data set [2], the IC50 came out at 3.56 µM and the inhibition entry was “Dose-dependent effect”.
As for `Cc1ccc(S(=O)(=O)N/N=C/c2cn(CC(=O)Nc3ccccc3)c3ccccc23)cc1`, the Ratio IC50 came out at 96.3 in the data set on HEK293 and 53.9 in the data set listed under Homo sapiens. The results for the IC50 in data set [3], in data set [1] and in data set [2] were 78 µM, 43.6 µM and 0.81 µM, respectively. For the same compound, the inhibition result in data set [2] is “Dose-dependent effect”.
Consider `CCCCOc1ccc(S(=O)(=O)NCCc2cn(CC(=O)Nc3ccc(OC)cc3)c3ccccc23)cc1`, for which, in data set [2], inhibition was half-maximal at 6.21 µM (IC50) and the inhibition result is “Dose-dependent effect”.
For the compound `COC(=O)C(Cc1c[nH]c2ccccc12)NS(=O)(=O)c1ccc(C)cc1` (stereo not drawn), in data set [2], the midpoint of inhibition, the IC50, lay at 4.72 µM and the inhibition result was “Dose-dependent effect”.
With `Cc1ccc(S(=O)(=O)N/N=C/c2cn(CC(=O)Nc3ccc(C)c(C)c3)c3ccccc23)cc1`, in data set [2], inhibition was half-maximal at 11.2 µM (IC50) and the inhibition entry is “Dose-dependent effect”.
